Most compounds without a hit are left out; they make up all but 2.5% or so of the library.
SENP1 FRET inh: SENP1 (human) catalytic domain inhibition; recombinant SENP1 catalytic domain, CyPet-SUMO1-YPet FRET cleavage; Q9P0U3; AID 624204; inhibition, % at 10 µM; 360,000 tested, 0.21% active;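 active means inhibition at least 30% at 10 µM, raw YFP signal under a set limit, fluorescence ratio 0.5 to 1.5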;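 further: 0% = enzyme with DMSO and 100% = no enzyme wells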
Target sequence (Q9P0U3 419-644 limits assumed): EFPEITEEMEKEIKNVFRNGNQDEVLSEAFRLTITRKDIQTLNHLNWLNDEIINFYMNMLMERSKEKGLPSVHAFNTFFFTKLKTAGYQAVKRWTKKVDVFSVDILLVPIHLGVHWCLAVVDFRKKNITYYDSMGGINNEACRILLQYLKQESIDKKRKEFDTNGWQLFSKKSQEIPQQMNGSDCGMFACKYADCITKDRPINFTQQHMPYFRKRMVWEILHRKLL
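material = recombinant human SENP1 catalytic domain, His6-tagged | quantity = 20 pM enzyme | reagent = 25 nM SUMO1 FRET substrate | compound dosing = 10 µM single point, 0.5% DMSO | timing = 50 min enzyme reaction, room temperature, light-protected | detection = FRET, CFP and YFP emission | control set = no-enzyme low, enzyme-DMSO high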
SENP8 block-1: inhibitors of human SENP8 protease; Q96LD8; purified SENP8, Z-RLRGG-aminoluciferin cleavage, luminescence; inhibition, % at 10 µM; 330,000 tested, 1.2% active; AID 2540; in the data active means inhibition above about 50%
SENP8 block-2: inhibitors of human SENP8 protease; recombinant SENP8, Nedd8 substrate fluorescence; 360,000 tested, 0.64% active; inhibition, % at 20 µM; Q96LD8; in the data active means inhibition mostly above about 40%, no sharp cut-off; inactive means mostly below about 27%
SENP7 block: SENP7 protease inhibition; recombinant SENP7, Z-RLRGG-aminoluciferin luminescence, 40 min; inhibition, % at 5 µM; 330,000 tested, 1.5% active;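 active means inhibition above about 50% at the single test dose, limit read from the data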;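 further: plate controls were DMSO with enzyme for no effect and no enzyme buffer wells for full effect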
Target sequence (Q9BQF6 706-1050 limits assumed): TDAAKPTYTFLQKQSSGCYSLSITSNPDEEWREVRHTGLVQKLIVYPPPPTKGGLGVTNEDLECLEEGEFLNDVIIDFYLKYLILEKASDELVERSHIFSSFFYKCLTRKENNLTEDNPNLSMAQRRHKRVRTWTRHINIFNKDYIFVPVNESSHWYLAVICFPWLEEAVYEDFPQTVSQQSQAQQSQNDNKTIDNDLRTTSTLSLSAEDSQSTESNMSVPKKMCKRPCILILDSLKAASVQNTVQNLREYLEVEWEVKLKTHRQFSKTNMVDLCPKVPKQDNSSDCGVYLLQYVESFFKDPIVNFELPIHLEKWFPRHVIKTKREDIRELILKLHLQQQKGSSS
SENP6 inh: SENP6 protease inhibition; Q9GZR1; Recombinant SENP6 catalytic domain, aminoluciferin luminescence; inhibition, % at 10 µM; 330,000 tested, 1.8% active; AID 2599;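 active means inhibition above about 50% at the single tested dose, limit read from the data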;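 further: plate controls were DMSO wells with enzyme for no effect and DMSO wells lacking enzyme for full effect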
SENP8 confirm: human SENP8 inhibition, confirmed | shares compounds with SENP7 block | 6,200 tested, 40% active | inhibition, % at 12.5 µM | Recombinant SENP8, Z-RLRGG-aminoluciferin luminescence, 60 min | AID 488912;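 active means mean inhibition across replicates above about 50%, limit read from the data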
SENP6 confirm: confirmation of human SENP6 protease inhibitors; 6,200 tested, 58% active; shares compounds with SENP7 block; AID 488915; inhibition, % at 12.5 µM; recombinant SENP6, Z-RLRGG-aminoluciferin luminescence
SENP7 confirm: human SENP7 inhibition, confirmed; shares compounds with SENP7 block; recombinant SENP7, Z-RLRGG-aminoluciferin luminescence, 40 min; inhibition, % at 12.5 µM; 6,200 tested, 69% active; AID 488917
Casp3 select: selectivity test for SENP inhibitors: human caspase-3 inhibition. inhibition, % at 12.5 µM. purified caspase-3, Z-DEVD-aminoluciferin luminescence, 60 min. AID 488918. shares compounds with SENP7 block. 6,200 tested, 60% active;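 active means mean inhibition above about 50%, limit read from the data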;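 further: plate controls were enzyme with DMSO for no effect and wells without caspase-3 for full effect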
Luc interf: interferes with luciferase luminescence in SENP counter-screen | shares compounds with SENP7 block | Pre-incubated SENP8/Z-RLRGG-aminoluciferin, luciferase luminescence interference | inhibition, % at 12.5 µM | 6,200 tested, 39% active | AID 488919;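 active means mean inhibition above about 50% when retested at one dose, limit read from the data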;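 further: plate controls were DMSO wells with completed reaction for no effect and substrate without enzyme for full effect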
The depositor's hits bear a star; i = inactive; . = no result shown.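 How the source made its calls, unless noted: active means mean inhibition above about 50% in the one-dose retest (limit read from the data); inactive means the rest.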

SMILES | SENP1 FRET inh | SENP8 block-1 | SENP8 block-2 | SENP7 block | SENP6 inh | SENP8 confirm | SENP6 confirm | SENP7 confirm | Casp3 select | Luc interf
Cc1ccc2nc(-c3ccc4c(c3)NC(=O)CO4)cn2c1 | -4 | -6 | -199 | 1 | -13 | . | . | . | . | .
Cc1cc(O)c(C(C)C)cc1N=Cc1ccc(N(C)C)cc1 | 2 | . | 38 | . | . | . | . | . | . | .
CCOC(=O)c1sc(NC(=O)c2ccc(CC)s2)nc1C | 0 | -1 | -153 | 67* | -4 | 4 | 7 | 15 | 14 | 5
O=C(Nc1ccc(S(=O)(=O)Nc2ncccn2)cc1)c1nn(Cc2ccccc2)c(=O)c2ccccc12 | -3 | 66* | 2 | 17 | 85* | 4 | 17 | 26 | 36 | 9
O=C(CCN1CCN(Cc2ccccc2)CC1)NNC(=O)Nc1cccc(C(F)(F)F)c1 | 2 | -7 | -1 | 14 | -19 | . | . | . | . | .
CCOC(=O)Cc1csc(SCC(=O)NC2CCS(=O)(=O)C2)n1 (centres undefined) | 0 | 11 | 10 | -8 | -9 | . | . | . | . | .
CCn1c(/C=C/c2ccccc2)nc2ccccc21 | -3 | 85* | -270 | 92* | 97* | 94* | 94* | 101* | 94* | 95*
COc1cccc(-c2nnc(NC(C)=O)o2)c1 | 1 | -6 | -3 | -6 | 1 | . | . | . | . | .
O=C(O)c1cc(N/N=C/c2cccnc2)ccc1Cl | 5 | 15 | 12 | 12 | 43 | . | . | . | . | .
COc1ccccc1C(C)NC(=O)c1ccc(S(=O)(=O)NCc2ccco2)cc1 (centres undefined) | -1 | -2 | 0 | 7 | 14 | . | . | . | . | .
O=C(c1cnn(-c2cccc(F)c2)c1)c1ccccc1O | 1 | 58* | 12 | 68* | 71* | 16 | 72* | 84* | 56* | 12
CCOc1cccc(/C=N/NC(=S)Nc2ccccc2[N+](=O)[O-])c1O | -2 | 47 | 23 | 79* | 31 | 28 | 55* | 37 | 26 | 7
c1ccc(-c2c3ccccc3nc3[nH]c4ccccc4c23)cc1 | -119 | -8 | -472 | 8 | -3 | . | . | . | . | .
N=C1/C(=C\c2ccc(-c3cc(Cl)cc(Cl)c3)o2)C(=O)N=C2SC=C(c3ccccc3)N12 | 18 | 8 | 5 | 2 | 21 | . | . | . | . | .
CC(=O)NC1=C(N(C)C2CCS(=O)(=O)C2)C(=O)c2ccccc2C1=O (centres undefined) | -3 | 28 | 66* | 25 | 67* | 45 | 74* | 42 | 4 | -3
COc1ccc(N2C(=O)c3ccccc3NC(=O)C2C(=O)NCC(C)C)cc1 (centres undefined) | 1 | . | 14 | . | . | . | . | . | . | .
Cc1nc(/C(N)=N/OC(=O)c2ccc(Cl)cc2)c(C(F)(F)F)o1 | 6 | 58* | 11 | 82* | 69* | 74* | 70* | 94* | 88* | 78*
COc1ccc(C(=O)COC(=O)c2n[nH]c3ccccc23)c(OC)c1 | 1 | 25 | -4 | 21 | 51* | 43 | 37 | 69* | 32 | 35
O=C(CCc1ccccc1)c1ccc2c(c1)OCCCO2 | 3 | 21 | 14 | 42 | 58* | 42 | 42 | 76* | 38 | 37
NC(=O)c1c(N)[nH]c(C(=O)c2ccccc2)c1-c1ccccc1Br | -28 | . | -3 | . | . | . | . | . | . | .
Cc1cc(/C=C2/SC(=O)N(CC(=O)N3CCOCC3)C2=O)c(C)n1-c1ccccc1F | 0 | -7 | 7 | 1 | -13 | . | . | . | . | .
CN(C)c1ccc(/C=N/Nc2nc3ccccc3o2)cc1 | 0 | 77* | -291 | 97* | 78* | 22 | 79* | 97* | 44 | 11
CCc1ccc2oc(-c3cc(N)ccc3Cl)nc2c1 | -10 | 92* | i | 95* | 95* | 95* | 97* | 101* | 82* | 78*
COc1cc(OC)c2c(=O)cc(-c3ccccc3)oc2c1 | 5 | 46 | -229 | 57* | 59* | 64* | 61* | 82* | 77* | 68*
C/C(=N/OCc1ccc(Br)cc1)c1ccccn1 | 2 | 82* | 31 | 91* | -6 | 4 | 88* | 100* | 75* | 49
SMILES | SENP1 FRET inh | SENP8 block-1 | SENP8 block-2 | SENP7 block | SENP6 inh | SENP8 confirm | SENP6 confirm | SENP7 confirm | Casp3 select | Luc interf
NC(=O)COC(=O)c1ccccc1Nc1ccc(SC(F)F)cc1 | -3 | 1 | -80 | 30 | 64* | 61* | 60* | 77* | 27 | 69*
O=C(COC(=O)c1ccc(O)cc1)Nc1ccccc1[N+](=O)[O-] | 1 | 37 | 22 | 8 | 57* | 46 | 39 | 70* | 52* | 42
CSc1ccc(/C=N/Nc2ccc(Cl)c(C(=O)O)c2)cc1 | 0 | 77* | -69 | -4 | 76* | -28 | 91* | 100* | 25 | 92*
Cc1ccc(S(=O)(=O)NCC(=O)N2CCN(c3ccc(F)cc3)CC2)cc1 | 1 | -5 | 9 | -2 | 5 | . | . | . | . | .
O=C(c1cc(-c2ccc(Cl)cc2Cl)on1)N1CCOCC1 | 1 | 47 | 13 | -9 | 62* | 49 | 49 | 85* | 72* | 51*
Cc1cnc(NC(=O)c2ccc3c(c2)OCCO3)s1 | 0 | 84* | -411 | 92* | 91* | 47 | 84* | 97* | 79* | 0
CCCOc1cccc(-c2cc(C(=O)NNC(=S)NCC)c3ccccc3n2)c1 | 5 | -2 | -231 | -18 | -24 | . | . | . | . | .
O=C(O)c1cc2nc3c(c(C(F)(F)F)n2n1)CCc1ccccc1-3 | -2 | 3 | -50 | 6 | 72* | -21 | -14 | -8 | -7 | -5
O=c1cc(CCl)[nH]c2nc3ccccc3n12 | -1 | -12 | -354 | -5 | -8 | . | . | . | . | .
Cc1ccc(OCC(=O)Nc2cccc(C)n2)c(C)c1 | 1 | 45 | 0 | 65* | 74* | 30 | 67* | 90* | 69* | 22
Cc1cccc(-c2noc(-c3ccc(Cl)cc3[N+](=O)[O-])n2)c1 | 1 | 7 | 19 | 39 | 39 | . | . | . | . | .
CCCOc1ccc(N2C(=O)CC(N(CCc3ccc(OC)cc3)C(=O)c3ccccc3)C2=O)cc1 (centres undefined) | 0 | 2 | 8 | 13 | 3 | . | . | . | . | .
Cc1csc(NC(=O)c2cnc3ccccc3n2)n1 | 3 | 2 | 4 | 12 | 20 | . | . | . | . | .
Cc1ccc(C(=O)OCC(=O)Nc2sc3c(c2C#N)CCC3)cc1 | -10 | -15 | 8 | -13 | -17 | . | . | . | . | .
COc1ccc(/C=C(\C#N)C(=O)Nc2cccc(C)n2)cc1 | 2 | 51* | 8 | 36 | 50* | 11 | 18 | 16 | 11 | 21
CCCS(=O)(=O)NC(=O)C1(C)CCN(C(=O)c2ccc(C#N)cc2)C1 (centres undefined) | 1 | . | 4 | . | . | . | . | . | . | .

Screens: PubChem, Sanford-Burnham Center for Chemical Genomics
